Activity calls are given as the source filed them.
How the values were obtained:
Type in all cases: functional, cell-based
BT-549 = assay: Growth inhibition of human BT549 cells at 10^-5 M incubated for 48 hrs by sulforhodamine B assay
Procedure, shortened: (§1)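 Run in the NCI59 one-dose cell-line screen, with each compound tested at a single concentration of 1 × 10−5 M.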

T47D = assay: Growth inhibition of human T47D cells at 10^-5 M incubated for 48 hrs by sulforhodamine B assay
Procedure, shortened: (§2)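 Tested at a single concentration of 1 × 10−5 M as part of the NCI59 cell-line one-dose screen.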

Hs-578T = assay: Growth inhibition of human Hs 578T cells at 10^-5 M incubated for 48 hrs by sulforhodamine B assay; procedure, shortened: as §1
MCF7 = assay: Growth inhibition of human MCF7 cells at 10^-5 M incubated for 48 hrs by sulforhodamine B assay; procedure, shortened: as §1
MDA-MB-231 = assay: Growth inhibition of human MDA-MB-231 cells at 10^-5 M incubated for 48 hrs by sulforhodamine B assay; procedure, shortened: as §1
DU-145 = assay: Growth inhibition of human DU145 cells at 10^-5 M incubated for 48 hrs by sulforhodamine B assay; procedure, shortened: as §1
UO-31 = assay: Growth inhibition of human UO31 cells at 10^-5 M incubated for 48 hrs by sulforhodamine B assay; procedure, shortened: as §2
PC-3 = assay: Growth inhibition of human PC3 cells at 10^-5 M incubated for 48 hrs by sulforhodamine B assay; procedure, shortened: as §1
SN12C = assay: Growth inhibition of human SN12C cells at 10^-5 M incubated for 48 hrs by sulforhodamine B assay; procedure, shortened: as §1
TK-10 = assay: Growth inhibition of human TK10 cells at 10^-5 M incubated for 48 hrs by sulforhodamine B assay; procedure, shortened: as §2
RXF 393 = assay: Growth inhibition of human RXF393 cells at 10^-5 M incubated for 48 hrs by sulforhodamine B assay; procedure, shortened: as §1
ACHN = assay: Growth inhibition of human ACHN cells at 10^-5 M incubated for 48 hrs by sulforhodamine B assay; procedure, shortened: as §1
CAKI-1 = assay: Growth inhibition of human Caki1 cells at 10^-5 M incubated for 48 hrs by sulforhodamine B assay; procedure, shortened: as §1
A498 = assay: Growth inhibition of human A498 cells at 10^-5 M incubated for 48 hrs by sulforhodamine B assay; procedure, shortened: as §1
786-0 = assay: Growth inhibition of human 786-0 cells at 10^-5 M incubated for 48 hrs by sulforhodamine B assay; procedure, shortened: as §1
NCI/ADR-RES = assay: Growth inhibition of human NCI/ADR-RES cells at 10^-5 M incubated for 48 hrs by sulforhodamine B assay; procedure, shortened: as §1
SK-OV-3 = assay: Growth inhibition of human SKOV3 cells at 10^-5 M incubated for 48 hrs by sulforhodamine B assay; procedure, shortened: as §1
OVCAR-8 = assay: Growth inhibition of human OVCAR8 cells at 10^-5 M incubated for 48 hrs by sulforhodamine B assay; procedure, shortened: as §1
OVCAR-4 = assay: Growth inhibition of human OVCAR4 cells at 10^-5 M incubated for 48 hrs by sulforhodamine B assay; procedure, shortened: as §1
OVCAR-5 = assay: Growth inhibition of human OVCAR5 cells at 10^-5 M incubated for 48 hrs by sulforhodamine B assay; procedure, shortened: as §1
IGROV-1 = assay: Growth inhibition of human IGROV1 cells at 10^-5 M incubated for 48 hrs by sulforhodamine B assay; procedure, shortened: as §1
OVCAR-3 = assay: Growth inhibition of human OVCAR3 cells at 10^-5 M incubated for 48 hrs by sulforhodamine B assay; procedure, shortened: as §1
UACC-62 = assay: Growth inhibition of human UACC62 cells at 10^-5 M incubated for 48 hrs by sulforhodamine B assay; procedure, shortened: as §2
SK-MEL-5 = assay: Growth inhibition of human SK-MEL-5 cells at 10^-5 M incubated for 48 hrs by sulforhodamine B assay; procedure, shortened: as §1
UACC-257 = assay: Growth inhibition of human UACC257 cells at 10^-5 M incubated for 48 hrs by sulforhodamine B assay; procedure, shortened: as §2
SK-MEL-28 = assay: Growth inhibition of human SK-MEL-28 cells at 10^-5 M incubated for 48 hrs by sulforhodamine B assay; procedure, shortened: as §1
MDA-MB-435 = assay: Growth inhibition of human MDA-MB-435 cells at 10^-5 M incubated for 48 hrs by sulforhodamine B assay; procedure, shortened: as §1
SK-MEL-2 = assay: Growth inhibition of human SK-MEL-2 cells at 10^-5 M incubated for 48 hrs by sulforhodamine B assay; procedure, shortened: as §1
M14 = assay: Growth inhibition of human M14 cells at 10^-5 M incubated for 48 hrs by sulforhodamine B assay; procedure, shortened: as §1
U-251 = assay: Growth inhibition of human U251 cells at 10^-5 M incubated for 48 hrs by sulforhodamine B assay; procedure, shortened: as §2
LOX IMVI = assay: Growth inhibition of human LOXIMVI cells at 10^-5 M incubated for 48 hrs by sulforhodamine B assay; procedure, shortened: as §1
SNB-19 = assay: Growth inhibition of human SNB19 cells at 10^-5 M incubated for 48 hrs by sulforhodamine B assay; procedure, shortened: as §1
SNB-75 = assay: Growth inhibition of human SNB75 cells at 10^-5 M incubated for 48 hrs by sulforhodamine B assay; procedure, shortened: as §1
SF-539 = assay: Growth inhibition of human SF539 cells at 10^-5 M incubated for 48 hrs by sulforhodamine B assay; procedure, shortened: as §1
SF-268 = assay: Growth inhibition of human SF268 cells at 10^-5 M incubated for 48 hrs by sulforhodamine B assay; procedure, shortened: as §1
SF-295 = assay: Growth inhibition of human SF295 cells at 10^-5 M incubated for 48 hrs by sulforhodamine B assay; procedure, shortened: as §1
SW-620 = assay: Growth inhibition of human SW620 cells at 10^-5 M incubated for 48 hrs by sulforhodamine B assay; procedure, shortened: as §2
HT-29 = assay: Growth inhibition of human HT-29 cells at 10^-5 M incubated for 48 hrs by sulforhodamine B assay; procedure, shortened: as §1
KM12 = assay: Growth inhibition of human KM12 cells at 10^-5 M incubated for 48 hrs by sulforhodamine B assay; procedure, shortened: as §1
HCT-116 = assay: Growth inhibition of human HCT116 cells at 10^-5 M incubated for 48 hrs by sulforhodamine B assay; procedure, shortened: as §1
HCT-15 = assay: Growth inhibition of human HCT15 cells at 10^-5 M incubated for 48 hrs by sulforhodamine B assay; procedure, shortened: as §1
HCC 2998 = assay: Growth inhibition of human HCC2998 cells at 10^-5 M incubated for 48 hrs by sulforhodamine B assay; procedure, shortened: as §1
NCI-H522 = assay: Growth inhibition of human NCI-H522 cells at 10^-5 M incubated for 48 hrs by sulforhodamine B assay; procedure, shortened: as §1
COLO 205 = assay: Growth inhibition of human COLO205 cells at 10^-5 M incubated for 48 hrs by sulforhodamine B assay; procedure, shortened: as §1
NCI-H460 = assay: Growth inhibition of human NCI-H460 cells at 10^-5 M incubated for 48 hrs by sulforhodamine B assay; procedure, shortened: as §1
NCI-H23 = assay: Growth inhibition of human NCI-H23 cells at 10^-5 M incubated for 48 hrs by sulforhodamine B assay; procedure, shortened: as §1
NCI-H322M = assay: Growth inhibition of human NCI-H322M cells at 10^-5 M incubated for 48 hrs by sulforhodamine B assay; procedure, shortened: as §1
NCI-H226 = assay: Growth inhibition of human NCI-H226 cells at 10^-5 M incubated for 48 hrs by sulforhodamine B assay; procedure, shortened: as §1
HOP-62 = assay: Growth inhibition of human HOP62 cells at 10^-5 M incubated for 48 hrs by sulforhodamine B assay; procedure, shortened: as §1
HOP-92 = assay: Growth inhibition of human HOP92 cells at 10^-5 M incubated for 48 hrs by sulforhodamine B assay; procedure, shortened: as §1
A549 = assay: Growth inhibition of human A549/ATCC cells at 10^-5 M incubated for 48 hrs by sulforhodamine B assay; procedure, shortened: as §1
EKVX = assay: Growth inhibition of human EKVX cells at 10^-5 M incubated for 48 hrs by sulforhodamine B assay; procedure, shortened: as §1
SR = assay: Growth inhibition of human SR cells at 10^-5 M incubated for 48 hrs by sulforhodamine B assay; procedure, shortened: as §1
MOLT-4 = assay: Growth inhibition of human MOLT4 cells at 10^-5 M incubated for 48 hrs by sulforhodamine B assay; procedure, shortened: as §1
RPMI-8226 = assay: Growth inhibition of human RPMI8226 cells at 10^-5 M incubated for 48 hrs by sulforhodamine B assay; procedure, shortened: as §1
K562 = assay: Growth inhibition of human K562 cells at 10^-5 M incubated for 48 hrs by sulforhodamine B assay; procedure, shortened: as §1
CCRF-CEM = assay: Growth inhibition of human CCRF-CEM cells at 10^-5 M incubated for 48 hrs by sulforhodamine B assay; procedure, shortened: as §1
HL-60(TB) = assay: Growth inhibition of human HL-60(TB) cells at 10^-5 M incubated for 48 hrs by sulforhodamine B assay
Procedure, shortened: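 Run in the NCI59 cell-line one-dose screen, with each compound tested at a single concentration of 1 × 10−5 M.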

Measured: growth inhibition (GI)

CC[C@H](C)C(=O)O[C@@H]1[C@H]2[C@@H](OC(=O)C(C)C)C(C)(C)[C@H](CC(=O)OC)[C@@]3(C)[C@H]4CC[C@]5(C)C(=CC(=O)O[C@H]5C5=CC(O)OC5=O)[C@@]14O[C@@]23O (stereo partly drawn)
inactive: all assays above

Source: ChEMBL document CHEMBL4052595, “Application of Residual Dipolar Couplings and Selective Quantitative NOE to Establish the Structures of Tetranortriterpenoids from Xylocarpus rumphii” (J Nat Prod, 2017)
